Test results published in ChEMBL document CHEMBL2331319, “Development of N-Hydroxycinnamamide-Based Histone Deacetylase Inhibitors with Indole-Containing Cap Group” (ACS Med Chem Lett, 2013).
Activity calls are given as the source filed them. The calls are words filed in the database; no cut-off is given here.

What was measured:
[1] = molecular target: Histone deacetylase; experiment: Inhibition of HDAC in human HeLa cell nuclear extract using Boc-Lys(acetyl)-AMC as substrate preincubated with enzyme for 5 mins prior to substrate addition measured after 30 mins by fluorescence assay; type: protein assay
[2] = tested on: PC-3; experiment: Inhibition of human PC3 cell proliferation after 48 hrs by MTT assay; type: functional, cell-based; details: PC-3, 48 h
[3] = tested on: MDA-MB-231; experiment: cells; type: functional, cell-based; details: Homo sapiens, MDA-MB-231, 48 h
[4] = tested on: A549; experiment: Inhibition of human A549 cell proliferation after 48 hrs by MTT assay; type: functional, cell-based; details: A549, 48 h
[5] = tested on: Mus musculus; experiment: Toxicity in athymic nude mouse xenografted with human U937 cells assessed as body weight loss at 60 mg/kg/day, po administered 10 days after tumor inoculation for 3 weeks; type: organism-based, U-937; parameters: route oral; details: in vivo
[6] = tested on: HCT-116; experiment: Inhibition of human HCT116 cell proliferation after 48 hrs by MTT assay; type: functional, cell-based; details: HCT-116, 48 h
[7] = Inhibition of human ES2 cell proliferation after 48 hrs by MTT assay; type: functional, cell-based; details: ES-2, 48 h
[8] = tested on: Mus musculus; experiment: Toxicity in athymic nude mouse xenografted with human U937 cells assessed as spleen injury at 60 mg/kg/day, po administered 10 days after tumor inoculation for 3 weeks; type: organism-based, U-937; parameters: route oral; details: in vivo
[9] = tested on: Mus musculus; experiment: Toxicity in athymic nude mouse xenografted with human U937 cells assessed as liver injury at 60 mg/kg/day, po administered 10 days after tumor inoculation for 3 weeks; type: organism-based, U-937; parameters: route oral; details: in vivo
[10] = tested on: U-937; experiment: Inhibition of human U937 cell proliferation after 48 hrs by MTT assay; type: functional, cell-based; details: U-937, 48 h
[11] = tested on: MDA-MB-231; experiment: Increase in histone H4 acetylation in human MDA-MB-231 cells at 1 uM after 3 to 24 hrs by Western blot analysis; type: functional, cell-based
Procedure, shortened: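 MDA-MB-231 cells were exposed at 1 μM for 3 h and 24 h. Lysates were immunoblotted for acetylated histone H4, with β-actin as the loading control.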

[12] = tested on: U-937; experiment: Antitumor activity against human U937 cells xenografted in athymic nude mouse assessed as T/C ratio at 60 mg/kg/day, po administered 10 days after tumor inoculation for 3 weeks; type: functional
Procedure, shortened: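 U937 cells implanted in nude mice, seven per group; oral dosing with a positive-control group run alongside. Tumour growth was followed as a growth curve, data given as mean ± SD; efficacy was expressed as tumour growth inhibition and relative increment ratio.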

[13] = tested on: U-937; experiment: Antitumor activity against human U937 cells xenografted in athymic nude mouse assessed as tumor growth inhibition at 60 mg/kg/day, po administered 10 days after tumor inoculation for 3 weeks measured every three days by vernier caliper; type: functional; details: read-out: TGI
Procedure, shortened: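 U937 xenografts in nude mice, seven per group, with oral dosing and a reference agent as positive control. Tumour growth was followed as a growth curve, and the data are given as mean ± SD.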

[14] = tested on: U-937; experiment: Antitumor activity against human U937 cells xenografted in athymic nude mouse assessed as tumor growth inhibition at 20 mg/kg/day, po administered 10 days after tumor inoculation for 3 weeks measured every three days by vernier caliper; type: functional; details: read-out: TGI
Procedure, shortened: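 U937 xenografts in nude mice, seven mice per group. Tamibarotene served as the positive control. Growth curves of the implanted tumours were followed over the treatment period and reported as mean ± SD.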

[15] = tested on: U-937; experiment: Antitumor activity against human U937 cells xenografted in athymic nude mouse assessed as T/C ratio at 20 mg/kg/day, po administered 10 days after tumor inoculation for 3 weeks; type: functional

Q: Which IC50 [1] does the source give for `COc1cc(/C=C/C(=O)NO)ccc1OC[C@H](Cc1c[nH]c2ccccc12)NS(=O)(=O)c1ccc(Cl)cc1` here?
A: The IC50 was 1.47 µM.

Q: For `COc1cc(/C=C/C(=O)NO)ccc1OC[C@@H](N)Cc1c[nH]c2ccccc12.Cl`, which IC50 [1] is on record?
A: Its IC50 is 2.91 µM.

Q: Which results are given for `CCCC(CCC)C(=O)N[C@H](COc1ccc(/C=C/C(=O)NO)cc1OC)Cc1c[nH]c2ccccc12`?
A: IC50 [2]: 3.7 µM; IC50 [3]: 3.1 µM; IC50 [4]: 4.4 µM; Activity [5]: Non-toxic; IC50 [6]: 5.5 µM; IC50 [7]: 5.4 µM; Activity [8]: Non-toxic; Activity [9]: Non-toxic; IC50 [10]: 1.8 µM; Activity [11]: Active; Activity [12]: 42%; inhibition in vivo at 60 mg/kg/day [13]: 53%

Q: With `COc1cc(/C=C/C(=O)NO)ccc1OC[C@H](Cc1c[nH]c2ccccc12)NC(=O)[C@H](CO)NC(=O)OC(C)(C)C` as the compound, how does the IC50 [2] read?
A: The IC50 was 8.2 µM.

Q: What about the IC50 [3] of the same compound?
A: Its IC50 is 11.7 µM.

Q: What about the IC50 [4] of the same compound?
A: The IC50 was 13.5 µM.

Q: What about the IC50 [1] of the same compound?
A: The IC50 was 0.14 µM.

Q: What about the IC50 [6] of the same compound?
A: The IC50 was 9.4 µM.

Q: And the IC50 [7]?
A: Its IC50 is 9.5 µM.

Q: What about the IC50 [10] of the same compound?
A: Its IC50 is 3.9 µM.

Q: With `COc1cc(/C=C/C(=O)NO)ccc1OC[C@H](Cc1c[nH]c2ccccc12)NC(=O)CNC(=O)OC(C)(C)C` as the compound, how does the IC50 [2] read?
A: Its IC50 is 10.5 µM.

Q: And the IC50 [3]?
A: Its IC50 is 7.2 µM.

Q: And the IC50 [4]?
A: Its IC50 is 11.8 µM.

Q: And the IC50 [1]?
A: The IC50 was 0.17 µM.

Q: What about the IC50 [6] of the same compound?
A: The IC50 was 6 µM.

Q: What about the IC50 [7] of the same compound?
A: Its IC50 is 29.2 µM.

Q: What about the IC50 [10] of the same compound?
A: The IC50 was 3.1 µM.

Q: With `COc1cc(/C=C/C(=O)NO)ccc1OC[C@H](Cc1c[nH]c2ccccc12)NC(=O)[C@@H]1CCCN1C(=O)OC(C)(C)C` as the compound, how does the IC50 [1] read?
A: Its IC50 is 0.43 µM.

Q: With `COc1cc(CCC(=O)NO)ccc1OC[C@H](Cc1c[nH]c2ccccc12)NC(=O)OC(C)(C)C` as the compound, how does the IC50 [1] read?
A: Its IC50 is 2.09 µM.

Q: Which IC50 [1] does the source give for `COc1cc(/C=C/C(=O)NO)ccc1OC[C@H](Cc1c[nH]c2ccccc12)NC(=O)[C@H](CCCCNC(=O)OC(C)(C)C)NC(=O)OC(C)(C)C` here?
A: The IC50 was 1.17 µM.

Q: Which IC50 [1] does the source give for `COc1cc(/C=C/C(=O)NO)ccc1OC[C@H](Cc1c[nH]c2ccccc12)NC(=O)[C@H](Cc1ccc(O)cc1)NC(=O)OC(C)(C)C` here?
A: The IC50 was 0.32 µM.

Q: What does the source list for `O=C(CCCCCCC(=O)Nc1ccccc1)NO` [VORINOSTAT]?
A: IC50 [7]: 12.7 µM; IC50 [10]: 2.3 µM

Q: With `COc1cc(/C=C/C(=O)NO)ccc1OC[C@H](Cc1c[nH]c2ccccc12)NC(=O)[C@H](Cc1c[nH]c2ccccc12)NC(=O)OC(C)(C)C` as the compound, how does the IC50 [1] read?
A: Its IC50 is 0.49 µM.

Q: Which IC50 [1] does the source give for `COc1cc(/C=C/C(=O)NO)ccc1OC[C@H](Cc1c[nH]c2ccccc12)NC(=O)[C@@H]1CC2(CN1C(=O)OC(C)(C)C)SCCS2` here?
A: The IC50 was 0.8 µM.

Q: With `COc1cc(/C=C/C(=O)NO)ccc1OC[C@H](Cc1c[nH]c2ccccc12)NS(=O)(=O)c1ccc(NC(C)=O)cc1` as the compound, how does the IC50 [1] read?
A: Its IC50 is 0.71 µM.

Q: For `COc1cc(/C=C/C(=O)NO)ccc1OC[C@H](Cc1c[nH]c2ccccc12)NS(=O)(=O)c1ccc(F)cc1`, which IC50 [1] is on record?
A: The IC50 was 1.06 µM.

Q: With `COc1cc(/C=C/C(=O)NO)ccc1OC[C@H](Cc1c[nH]c2ccccc12)NC(=O)[C@H](CCSC)NC(=O)OC(C)(C)C` as the compound, how does the IC50 [2] read?
A: The IC50 was 5.8 µM.

Q: And the IC50 [3]?
A: The IC50 was 6.8 µM.

Q: And the IC50 [4]?
A: Its IC50 is 1.6 µM.

Q: And the IC50 [1]?
A: Its IC50 is 0.18 µM.

Q: And the IC50 [6]?
A: Its IC50 is 5.9 µM.

Q: And the IC50 [7]?
A: The IC50 was 4.4 µM.

Q: And the IC50 [10]?
A: The IC50 was 2.2 µM.

Q: Which IC50 [1] does the source give for `COc1cc(/C=C/C(=O)NO)ccc1OC[C@H](Cc1c[nH]c2ccccc12)NC(=O)[C@@H](NC(=O)OC(C)(C)C)C(C)C` here?
A: The IC50 was 0.43 µM.

Q: With `COc1cc(/C=C/C(=O)NO)ccc1OC[C@H](Cc1c[nH]c2ccccc12)NC(=O)C1CCN(C(=O)OC(C)(C)C)CC1` as the compound, how does the IC50 [1] read?
A: The IC50 was 1.12 µM.

Q: Which results are given for `COc1cc(/C=C/C(=O)NO)ccc1OC[C@H](Cc1c[nH]c2ccccc12)NC(=O)[C@@H](NC(=O)OC(C)(C)C)[C@@H](C)O`?
A: IC50 [2]: 5.4 µM; IC50 [3]: 7.2 µM; IC50 [4]: 7 µM; IC50 [1]: 0.18 µM; IC50 [6]: 2.4 µM; IC50 [7]: 8.9 µM; IC50 [10]: 2.7 µM

Q: Which IC50 [1] does the source give for `COc1cc(/C=C/C(=O)NO)ccc1OC[C@H](Cc1c[nH]c2ccccc12)NC(=O)[C@H](CC(C)C)NC(=O)OC(C)(C)C` here?
A: The IC50 was 0.57 µM.

Q: Which inhibition in vivo at 20 mg/kg/day [14] does the source give for `CC1(C)CCC(C)(C)c2cc(NC(=O)c3ccc(C(=O)O)cc3)ccc21` [TAMIBAROTENE] here?
A: Its inhibition in vivo at 20 mg/kg/day is 33%.

Q: What about the Activity [15] of the same compound?
A: Its Activity is 85%.

Q: What does the source list for `COc1cc(/C=C/C(=O)NO)ccc1OC[C@H](Cc1c[nH]c2ccccc12)NC(=O)[C@H](C)NC(=O)OC(C)(C)C`?
A: IC50 [2]: 10.4 µM; IC50 [3]: 4.5 µM; IC50 [4]: 4.2 µM; IC50 [1]: 0.16 µM; IC50 [6]: 3.8 µM; IC50 [7]: 25.1 µM; IC50 [10]: 2.2 µM

Q: With `CC[C@H](C)[C@H](NC(=O)OC(C)(C)C)C(=O)N[C@H](COc1ccc(/C=C/C(=O)NO)cc1OC)Cc1c[nH]c2ccccc12` as the compound, how does the IC50 [1] read?
A: Its IC50 is 0.38 µM.

Q: Which IC50 [1] does the source give for `COc1cc(/C=C/C(=O)NO)ccc1OC[C@H](Cc1c[nH]c2ccccc12)NS(=O)(=O)c1c(C(C)C)cc(C(C)C)cc1C(C)C` here?
A: The IC50 was “ND(Insoluble)”.

Q: Which IC50 [1] does the source give for `COc1cc(/C=C/C(=O)NO)ccc1OC[C@H](Cc1c[nH]c2ccccc12)NC(=O)OC(C)(C)C` here?
A: Its IC50 is 0.65 µM.

Q: Which IC50 [1] does the source give for `COc1cc(/C=C/C(=O)NO)ccc1OC[C@H](Cc1c[nH]c2ccccc12)NC(=O)[C@H](Cc1ccccc1)NC(=O)OC(C)(C)C` here?
A: Its IC50 is 0.62 µM.

Q: For `COc1cc(/C=C/C(=O)NO)ccc1OC[C@H](Cc1c[nH]c2ccccc12)NC(=O)c1ccc(NC(=O)OC(C)(C)C)cc1`, which IC50 [1] is on record?
A: The IC50 was 0.73 µM.
